The results in this text go back to ChEMBL document CHEMBL2203198, “Prodrugs of a CXC Chemokine-12 (CXCL12) Neutraligand Prevent Inflammatory Reactions in an Asthma Model in Vivo” (ACS Med Chem Lett, 2012).

The term inhibition denotes the drop in the measured response relative to a control, in per cent. By inhibition in vivo is commonly meant the relative decrease from the control value, in per cent. In general, half-life refers to the time needed for the level to fall by half in the phase considered. For orientation: solubility means the concentration that dissolves in the medium under given conditions. Broadly, the Ki is a measure of affinity in units of concentration, obtained from inhibition or displacement.

Molecules are shown by their SMILES. ≈ marks a conversion by molar mass, not a printed value. Calls of active or inactive are those of the source.

In data set [1] the test system is Mus musculus. Briefly: Prodrug activation in ovalbumin sensitized Balb/c mouse hypereosinophilia model assessed as chalcone-4 release in lungs at 30 nmol/kg administered intranasally. Format: organism-based. To be noted: in vivo, inhaled_or_intranasal.
The test system of data set [2] is Mus musculus. The data set can be described thus: Antiinflammatory activity in ovalbumin sensitized Balb/c mouse hypereosinophilia model assessed as inhibition of lymphocyte recruitment at 30 nmol/kg administered intranasally 2 hrs prior to ovalbumin challenge measured 24 hrs post the last ovalbumin challenge by BAL analysis. Format: functional, organism-based. The essentials:
(§1)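 8-day airway hypereosinophilia model in OVA-sensitized mice; OVA (10 μg in 25 μL saline, 12.5 μL/nostril) given intranasally on days 5, 6, 7 under ip ketamine 50 mg/kg/xylazine 3.33 mg/kg. Compound in PBS (25 μL) given intranasally 2 h before each challenge. BAL cell counts by hemocytometer plus Hemacolor-stained cytospin differentials (≥400 cells), as absolute numbers; n = 6 mice/group.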

Data set [3] relates to Mus musculus. The data set can be described thus: Antiinflammatory activity in ovalbumin sensitized Balb/c mouse hypereosinophilia model assessed as inhibition of macrophage recruitment at 30 nmol/kg administered intranasally 2 hrs prior to ovalbumin challenge measured 24 hrs post the last ovalbumin challenge by BAL analysis. Format: functional, organism-based. The procedure, abridged:
as §1

Data set [4] deals with Mus musculus. The data set can be described thus: Antiinflammatory activity in ovalbumin sensitized Balb/c mouse hypereosinophilia model assessed as inhibition of neutrophil recruitment at 30 nmol/kg administered intranasally 2 hrs prior to ovalbumin challenge measured 24 hrs post the last ovalbumin challenge by BAL analysis. The data set is classed as functional, organism-based. The essentials:
as §1

In data set [5] the test system is Mus musculus. Briefly: Antiinflammatory activity in ovalbumin sensitized Balb/c mouse hypereosinophilia model assessed as inhibition of eosinophil recruitment at 30 nmol/kg administered intranasally 2 hrs prior to ovalbumin challenge measured 24 hrs post the last ovalbumin challenge by BAL analysis. Format: functional. To be noted: inhaled or nasal. The essentials:
as §1

Data set [6] concerns the target T1, C-X-C chemokine receptor type 4 (Homo sapiens, UniProt P61073). The data set can be described thus: Inhibition of EGFP-tagged human CXCR4 expressed in HEK293 cells assessed as inhibition of CXCL12-TR binding at 5 uM incubated for 5 mins prior to CXCL12-TR addition by FRET assay. The data set is classed as cell-based. The procedure, abridged:
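Binding of Texas Red-labelled CXCL12 (100 nM) to EGFP-tagged CXCR4 read by FRET as real-time decline of EGFP emission at 510 nm. Compound tested at 5 μM; percent inhibition of binding reported.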

Data set [7] can be described thus: Half life in mouse lung homogenate by LC-MS analysis. Format: ADME, tissue-based. The procedure, abridged:
(§2)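 Freshly prepared compound solutions (10 μM) incubated at 37 °C in PBS, mouse serum or mouse lung homogenate. Parent and released product followed by LC-MS, RP-HPLC on C18 with ammonium acetate pH 7.4/acetonitrile gradient, 365 nm detection. Half-life taken from disappearance over time.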

Data set [8] can be described thus: Half life in mouse serum by LC-MS analysis. The data set is classed as ADME, cell-free. The procedure, abridged:
as §2

The nature of data set [9]: Half life in PBS buffer by LC-MS analysis. The data set is classed as physicochemical. The procedure, abridged: as §2
A short description of data set [10]: Solubility of the compound in HEPES buffer at pH 7.4 after 24 hrs. The data set is classed as physicochemical. The procedure, abridged: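 Thermodynamic solubility in aqueous HEPES buffer, pH 7.4, 22 °C, after 24 h incubation; tested up to 30 mM.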
The test system of data set [11] is Mus musculus. Briefly: Prodrug activation in ovalbumin sensitized Balb/c mouse hypereosinophilia model assessed as chalcone-4 release in lungs at 22 nmol/kg administered intranasally after 15 mins. The data set is classed as organism-based. To be noted: in vivo, inhaled_or_intranasal, 0.25 h. The procedure, abridged: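 LC-MS detection of released parent chalcone in mouse lung tissue 15 min after intranasal dosing of prodrug.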

For data set [12], the system named is Mus musculus. The data set can be described thus: Antiinflammatory activity in ovalbumin sensitized Balb/c mouse hypereosinophilia model assessed as inhibition of eosinophil recruitment administered intranasally 2 hrs prior to ovalbumin challenge for 3 days. The data set is classed as functional, organism-based. The essentials: as §1
The subject of data set [13] is Mus musculus. Briefly: Antiinflammatory activity in ovalbumin sensitized Balb/c mouse hypereosinophilia model assessed as inhibition of lymphocyte recruitment at 22 nmol/kg administered intranasally 2 hrs prior to ovalbumin challenge for 3 days. The data set is classed as functional, organism-based. The essentials:
as §1

For data set [14], the system named is Mus musculus. Briefly: Antiinflammatory activity in ovalbumin sensitized Balb/c mouse hypereosinophilia model assessed as inhibition of macrophage recruitment at 22 nmol/kg administered intranasally 2 hrs prior to ovalbumin challenge for 3 days. The data set is classed as functional, organism-based. The procedure, abridged: as §1
The subject of data set [15] is Mus musculus. Briefly: Antiinflammatory activity in ovalbumin sensitized Balb/c mouse hypereosinophilia model assessed as inhibition of neutrophil recruitment at 22 nmol/kg administered intranasally 2 hrs prior to ovalbumin challenge for 3 days. Format: functional, organism-based. The procedure, abridged: as §1
For data set [16], the system named is Mus musculus. The data set can be described thus: Antiinflammatory activity in ovalbumin sensitized Balb/c mouse hypereosinophilia model assessed as inhibition of eosinophil recruitment at 22 nmol/kg administered intranasally 2 hrs prior to ovalbumin challenge for 3 days. The data set is classed as functional. The essentials:
as §1

Data set [17] has as its target T1, C-X-C chemokine receptor type 4. Briefly: Inhibition of EGFP-tagged human CXCR4 expressed in HEK293 cells assessed as inhibition of CXCL12-TR binding incubated for 5 mins prior to CXCL12-TR addition by FRET assay. Format: cell-based.

T1 sequence (P61073 whole entry): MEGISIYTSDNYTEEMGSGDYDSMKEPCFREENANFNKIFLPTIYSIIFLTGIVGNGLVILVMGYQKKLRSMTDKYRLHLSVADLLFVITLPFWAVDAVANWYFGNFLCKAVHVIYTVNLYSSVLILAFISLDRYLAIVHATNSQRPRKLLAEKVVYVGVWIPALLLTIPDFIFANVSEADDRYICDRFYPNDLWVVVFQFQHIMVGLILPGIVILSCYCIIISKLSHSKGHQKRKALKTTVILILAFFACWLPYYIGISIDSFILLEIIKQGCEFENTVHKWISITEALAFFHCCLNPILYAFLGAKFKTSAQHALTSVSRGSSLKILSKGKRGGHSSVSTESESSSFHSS

Turning to `COc1cc(/C=C/C(=O)c2ccc(Cl)cc2)ccc1OC(=O)[C@H](N)CO.Cl`, the Drug metabolism entry with Mus musculus [1] is “Active”. Further, the inhibition entry in the data set on Mus musculus [2] and in the data set on Mus musculus [4] was “Active” each time. The inhibition entry in the data set on Mus musculus [3] is “inactive”. Moreover, the inhibition in vivo at 0.03 µmol/kg with Mus musculus [5] amounted to 67%. The inhibition in data set [6] was found to be 15%. Further, the values for the half-life in data set [7], in data set [8] and in [9] were less than 0.0833 h, less than 0.0833 h and 0.2 h, respectively. The same compound returned a solubility at 24 h in [10] of 42 µM.

`COc1cc(/C=C/C(=O)c2ccc(Cl)cc2)ccc1OS(=O)(=O)[O-].[Na+]`: the Drug metabolism result with Mus musculus [1] is “Active”. The inhibition entry in the data set on Mus musculus [2] and with Mus musculus [4] was “Active” each time. In addition, the inhibition result in the data set with Mus musculus [3] is “inactive”. Moreover, the inhibition in vivo at 0.03 µmol/kg in the data set with Mus musculus [5] turned out to be 69%. Also, the inhibition in [6] amounted to 4%. Further, the half-life in [7] was 0.5 h; in data set [8], greater than 10 h; in data set [9], greater than 10 h. The same compound yielded a solubility at 24 h in data set [10] of 1430 µM.

Take `COc1cc(/C=C/C(=O)c2ccc(Cl)cc2)ccc1OP(=O)([O-])[O-].[Na+].[Na+]`: the Drug metabolism entry in the data set on Mus musculus [1] and with Mus musculus [11] was “Active” each time. The inhibition entry in the data set on Mus musculus [2], in the data set with Mus musculus [4], in the data set on Mus musculus [13] and in the data set on Mus musculus [15] was “Active” throughout. Moreover, the inhibition result with Mus musculus [3] and in the data set with Mus musculus [14] was “inactive” each time. Further, the inhibition in vivo at 0.03 µmol/kg in the data set with Mus musculus [5] is 64%. Moreover, the IC50 in the data set with Mus musculus [12] came out at 10 nmol/kg. For the same compound, the inhibition in vivo at 0.022 µmol/kg with Mus musculus [16] (inhaled or nasal) is 56%. In addition, the inhibition in data set [6] was found to be 5%. Moreover, the half-life in data set [7] was less than 0.25 h; in data set [8], 2 h; in data set [9], greater than 10 h. For the same compound, the solubility at 24 h in data set [10] was greater than 30000 µM.

`COc1cc(/C=C/C(=O)c2ccc(Cl)cc2)ccc1O`: the Drug metabolism entry in the data set on Mus musculus [1] is listed as “Active”. The inhibition result in the data set with Mus musculus [13], in the data set on Mus musculus [14], in the data set on Mus musculus [15] and in the data set on Mus musculus [16] was “inactive” throughout. In addition, the inhibition in data set [6] worked out at 90%. Besides, the inhibition constant (Ki) in data set [17] turned out to be 53 nM. Besides, the figures for the half-life in data set [7], in data set [8] and in data set [9] were greater than 6 h, greater than 10 h and greater than 10 h, respectively. In data set [10], this compound had a solubility at 24 h of 9 µM (≈ 2.6 µg/mL).
